Laboratory results from ChEMBL document CHEMBL1152833, “Synthesis of some novel N4-(naphtha[1,2-d]thiazol-2-yl)semicarbazides as potential anticonvulsants” (Eur J Med Chem, 2009).
The source made the active and inactive calls.

The compounds below were run on Mus musculus (assay: Neurotoxicity in ip dosed Swiss albino mouse assessed as minimum drug concentration required for falling off the rotarod by half or more of mouse after 4 hrs by rotarod test). Settings: in vivo.
Type: toxicity, organism-based
Summary of the method: (§1)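 Rotarod test in male Swiss albino mice (18–25 g) after i.p. dosing at 30, 100 and 300 mg/kg, read at 0.5 and 4 h. Mice falling within 30 s in a pre-check were excluded. Neurotoxicity was scored as the minimum dose at which half or more of the mice fell off the rod.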

Row | Structure (SMILES) | Activity [mg/kg]
1 | O=C(N/N=C1\C(=O)Nc2ccccc21)Nc1nc2c(ccc3ccccc32)s1 | 300
2 | CN(C)c1ccc(/C=N/NC(=O)Nc2nc3c(ccc4ccccc43)s2)cc1 | 300
3 | O=C(N/N=C/c1ccc(Cl)cc1)Nc1nc2c(ccc3ccccc32)s1 | 300
4 | O=C(N/N=C/c1ccccc1O)Nc1nc2c(ccc3ccccc32)s1 | 100
5 | O=C(N/N=C/c1ccc(F)cc1)Nc1nc2c(ccc3ccccc32)s1 | 300
6 | COc1cc(/C=N/NC(=O)Nc2nc3c(ccc4ccccc43)s2)cc(OC)c1OC | 100

Each compound was assayed on Mus musculus (assay: Toxicity to Swiss albino mouse assessed as mortality following tonic extension at 300 mg/kg, ip after 4 hrs). Settings: in vivo.
Type: organism-based
Set-up: dose 300 mg/kg, route intraperitoneal

Row | Structure (SMILES) | Activity
7 | O=C(N/N=C/c1ccc(Cl)cc1)Nc1nc2c(ccc3ccccc32)s1 | Toxic

Each compound was assayed on Mus musculus (assay: Neurotoxicity in ip dosed Swiss albino mouse assessed as minimum drug concentration required for falling off the rotarod by half or more of mouse after 0.5 hrs by rotarod test). Settings: in vivo.
Type: toxicity, organism-based
Summary of the method: as §1

Row | Structure (SMILES) | Activity [mg/kg]
8 | O=C(N/N=C1\C(=O)Nc2ccccc21)Nc1nc2c(ccc3ccccc32)s1 | 100
9 | CN(C)c1ccc(/C=N/NC(=O)Nc2nc3c(ccc4ccccc43)s2)cc1 | 300
10 | O=C(N/N=C/c1ccc(Cl)cc1)Nc1nc2c(ccc3ccccc32)s1 | 100
11 | O=C(N/N=C/c1ccccc1O)Nc1nc2c(ccc3ccccc32)s1 | 100
12 | O=C(N/N=C/c1ccc(F)cc1)Nc1nc2c(ccc3ccccc32)s1 | 300
13 | COc1cc(/C=N/NC(=O)Nc2nc3c(ccc4ccccc43)s2)cc(OC)c1OC | 100

What follows are compounds tested on Mus musculus (assay: Anticonvulsant activity against pentylenetetrazole-induced seizures in Swiss albino mouse at 300 mg/kg, ip after 4 hrs by scPTZ test). Settings: not given.
Type: functional, organism-based
Set-up: dose 300 mg/kg
Summary of the method: (§2)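 Male Swiss albino mice (18–25 g) were dosed i.p. at 30, 100 and 300 mg/kg, examined at 0.5 and 4 h. PTZ 85 mg/kg (CD97) was given and the animals were […]. Protection meant absence of any threshold convulsion, i.e. clonic spasm lasting at least 5 s. The value is the minimum dose active in half or more of the mice.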

Row | Structure (SMILES) | Activity
14 | O=C(N/N=C1\C(=O)Nc2ccccc21)Nc1nc2c(ccc3ccccc32)s1 | inactive

What follows are compounds tested on Mus musculus (assay: Anticonvulsant activity against maximal electroshock-induced seizures in Swiss albino mouse at 300 mg/kg, ip after 4 hrs by MES test). Settings: not given.
Type: functional, organism-based
Set-up: dose 300 mg/kg
Summary of the method: (§3)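 Male Swiss albino mice (18–25 g) received compound i.p. at 30, 100 and 300 mg/kg. MES seizures were induced after 0.5 and 4 h, with a drop of 0.9% saline placed in the eye before the electrodes went on. Protection meant abolition of the hind-limb tonic extensor component. The tabulated value is the minimum dose protecting half or more of the mice.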

Row | Structure (SMILES) | Activity
15 | CN(C)c1ccc(/C=N/NC(=O)Nc2nc3c(ccc4ccccc43)s2)cc1 | inactive
16 | O=C(N/N=C/c1ccccc1O)Nc1nc2c(ccc3ccccc32)s1 | inactive

The compounds below were run on Mus musculus (assay: Anticonvulsant activity in ip dosed Swiss albino mouse assessed as minimum drug concentration required for inhibition of maximal electroshock-induced seizure in half or more of mouse after 0.5 hrs by MES test). Settings: not given.
Type: functional
Summary of the method: as §3

Row | Structure (SMILES) | Activity [mg/kg]
17 | O=C(N/N=C/c1ccc(Cl)cc1)Nc1nc2c(ccc3ccccc32)s1 | 100
18 | O=C(N/N=C/c1ccccc1O)Nc1nc2c(ccc3ccccc32)s1 | 100
19 | O=C(N/N=C/c1ccc(F)cc1)Nc1nc2c(ccc3ccccc32)s1 | 300
20 | COc1cc(/C=N/NC(=O)Nc2nc3c(ccc4ccccc43)s2)cc(OC)c1OC | 300

The compounds below were run on Mus musculus (assay: Anticonvulsant activity in ip dosed Swiss albino mouse assessed as minimum drug concentration required for inhibition of pentylenetetrazole-induced seizures in half or more of mouse after 0.5 hrs by scPTZ test). Settings: not given.
Type: functional
Summary of the method: as §2

Row | Structure (SMILES) | Activity [mg/kg]
21 | O=C(N/N=C1\C(=O)Nc2ccccc21)Nc1nc2c(ccc3ccccc32)s1 | 300
22 | CN(C)c1ccc(/C=N/NC(=O)Nc2nc3c(ccc4ccccc43)s2)cc1 | 300
23 | O=C(N/N=C/c1ccc(Cl)cc1)Nc1nc2c(ccc3ccccc32)s1 | 300
24 | O=C(N/N=C/c1ccccc1O)Nc1nc2c(ccc3ccccc32)s1 | 300
25 | O=C(N/N=C/c1ccc(F)cc1)Nc1nc2c(ccc3ccccc32)s1 | 100

Each compound was assayed on Rattus norvegicus (assay: Neurotoxicity in Wistar albino rat at 50 mg/kg, po by rotarod test). Settings: in vivo.
Type: toxicity, organism-based
Set-up: dose 50 mg/kg, route oral

Row | Structure (SMILES) | Activity
26 | O=C(N/N=C/c1ccc(F)cc1)Nc1nc2c(ccc3ccccc32)s1 | Non-toxic

These compounds were tested on Rattus norvegicus (assay: Anticonvulsant activity against pentylenetetrazole-induced seizures in Wistar albino rat at 50 mg/kg, po up to 2 hrs by scPTZ test). Settings: not given.
Type: functional, organism-based
Set-up: dose 50 mg/kg
Summary of the method: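 Male Wistar rats (100–125 g) were given compound orally at 50 mg/kg. They were challenged with scPTZ at 70 mg/kg at 0.25, 0.5, 1.0 and 2.0 h, and seizures were watched for. Protection meant absence of clonic spasm lasting at least 5 s. The score is the number of rats protected out of four.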

Row | Structure (SMILES) | Activity
27 | O=C(N/N=C/c1ccc(F)cc1)Nc1nc2c(ccc3ccccc32)s1 | Active

These compounds were tested on Mus musculus (assay: Antioxidant activity against PTZ-induced decrease in superoxide dismutase activity in Swiss albino mouse brain assessed as enzyme units per mg of protein causing 50% inhibition in NBT reduction rate at 100 mg/kg, ip administered 30 mins before PTZ challenge measured after 4 hrs). Settings: route intraperitoneal.
Type: functional
Summary of the method: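 Same mouse dosing: 100 mg/kg i.p. 30 min before PTZ 85 mg/kg, brains taken at 4 h. Total SOD was measured in the ethanol phase of an ethanol/chloroform (5:3) extract, as inhibition of NBT reduction by xanthine–xanthine oxidase. One unit gives 50% inhibition; activity is expressed per mg protein (Lowry). n=6, mean ± SEM.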

Row | Structure (SMILES) | Activity
28 | O=C(N/N=C/c1ccc(F)cc1)Nc1nc2c(ccc3ccccc32)s1 | 57

Each compound was assayed on Mus musculus (assay: Anticonvulsant activity against maximal electroshock-induced seizures in Swiss albino mouse at 300 mg/kg, ip after 0.5 hrs by MES test). Settings: not given.
Type: functional, organism-based
Set-up: dose 300 mg/kg
Summary of the method: as §3

Row | Structure (SMILES) | Activity
29 | O=C(N/N=C1\C(=O)Nc2ccccc21)Nc1nc2c(ccc3ccccc32)s1 | inactive
30 | CN(C)c1ccc(/C=N/NC(=O)Nc2nc3c(ccc4ccccc43)s2)cc1 | inactive

What follows are compounds tested on Mus musculus (assay: Antioxidant activity against PTZ-induced lipid peroxidation in Swiss albino mouse brain assessed as malondialdehyde content per mg of protein at 100 mg/kg, ip preincubated for 30 mins before PTZ challenge measured after 4 hrs by TBARS assay). Settings: route intraperitoneal.
Type: functional
Summary of the method: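 Mice were dosed 100 mg/kg i.p. 30 min before PTZ 85 mg/kg, and brains were homogenized after 4 h. For TBARS, homogenate supernatant was heated with SDS, acetic acid and 0.8% thiobarbituric acid at 95 °C for 1 h. The product was extracted into n-butanol/pyridine and read at 532 nm. Results are pmol MDA/mg protein, n=6, mean ± SEM.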

Row | Structure (SMILES) | Activity [pmol]
31 | O=C(N/N=C/c1ccc(F)cc1)Nc1nc2c(ccc3ccccc32)s1 | 278

What follows are compounds tested on Mus musculus (assay: Anticonvulsant activity against pentylenetetrazole-induced seizures in Swiss albino mouse at 300 mg/kg, ip after 0.5 hrs by scPTZ test). Settings: not given.
Type: functional, organism-based
Set-up: dose 300 mg/kg
Summary of the method: as §2

Row | Structure (SMILES) | Activity
32 | COc1cc(/C=N/NC(=O)Nc2nc3c(ccc4ccccc43)s2)cc(OC)c1OC | inactive

The compounds below were run on Mus musculus (assay: Anticonvulsant activity in ip dosed Swiss albino mouse assessed as minimum drug concentration required for inhibition of pentylenetetrazole-induced seizures in half or more of mouse after 4 hrs by scPTZ test). Settings: not given.
Type: functional
Summary of the method: as §2

Row | Structure (SMILES) | Activity [mg/kg]
33 | CN(C)c1ccc(/C=N/NC(=O)Nc2nc3c(ccc4ccccc43)s2)cc1 | 300
34 | O=C(N/N=C/c1ccccc1O)Nc1nc2c(ccc3ccccc32)s1 | 300
35 | O=C(N/N=C/c1ccc(F)cc1)Nc1nc2c(ccc3ccccc32)s1 | 100
36 | COc1cc(/C=N/NC(=O)Nc2nc3c(ccc4ccccc43)s2)cc(OC)c1OC | 300

The compounds below were run on Mus musculus (assay: Anticonvulsant activity in ip dosed Swiss albino mouse assessed as minimum drug concentration required for inhibition of maximal electroshock-induced seizure in half or more of mouse after 4 hrs by MES test). Settings: not given.
Type: functional
Summary of the method: as §3

Row | Structure (SMILES) | Activity [mg/kg]
37 | O=C(N/N=C1\C(=O)Nc2ccccc21)Nc1nc2c(ccc3ccccc32)s1 | 300
38 | O=C(N/N=C/c1ccc(Cl)cc1)Nc1nc2c(ccc3ccccc32)s1 | 100
39 | O=C(N/N=C/c1ccc(F)cc1)Nc1nc2c(ccc3ccccc32)s1 | 300
40 | COc1cc(/C=N/NC(=O)Nc2nc3c(ccc4ccccc43)s2)cc(OC)c1OC | 300
